The values below come from ChEMBL document CHEMBL2406982, “Structure-activity relationships of new cyanothiophene inhibitors of the essential peptidoglycan biosynthesis enzyme MurF” (Eur J Med Chem, 2013).

≈ marks a conversion by molar mass, not a printed value. Calls of active or inactive are those of the source. The rule behind the calls is not given here. Some results are limits rather than exact numbers.

Usually MIC stands for the lowest concentration that inhibits growth of the organism. As usually defined, the IC50 is the concentration needed to halve the response being measured. The low end stands for greater potency in that assay, the high end for weaker potency in that assay.

Assay [1] deals with Escherichia coli. As to the kind of experiment: Antimicrobial activity against Escherichia coli AB734 by broth microdilution method. Type of assay: functional, organism-based. An outline of the steps:
(§1)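 Broth microdilution MIC per CLSI guidelines in Mueller-Hinton broth. E. coli 1411 and AB734 were also tested with added polymyxin B nonapeptide to permeabilise the outer membrane.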
In general terms: In broth dilution the organism is exposed to a series of concentrations in liquid medium.

In assay [2] the test system is Escherichia coli. As to the kind of experiment: Inhibition of Escherichia coli MurF using D-Ala-D-Ala/UMtri-mDAP as substrate assessed as residual activity at 100 uM after 15 mins by Malachite green method. The method, boiled down:
(§2)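 Purified E. coli MurF in 50 mM Hepes pH 8.0, 50 mM MgCl2, 0.005% Triton X-114, with D-Ala-D-Ala, UMtri-mDAP and ATP. Compound was added in DMSO (final 5% v/v). Mixtures were incubated 15 min at 37 °C, quenched with Biomol reagent, and absorbance was read at 650 nm after 5 min. Runs were in duplicate. Residual activity was taken versus DMSO-only controls. IC50 came from residual activity at seven concentrations.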

Assay [3] relates to Staphylococcus aureus. The assay is described as follows: Antimicrobial activity against Staphylococcus aureus SH1000 by broth microdilution method. Type of assay: functional, organism-based. An outline of the steps: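 MIC by broth microdilution in Mueller-Hinton broth following CLSI guidelines.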
Assay [4] relates to Staphylococcus aureus. The assay is described as follows: Inhibition of Staphylococcus aureus MurF using D-Ala-D-Ala/UMtri-L-Lys as substrate assessed as residual activity at 100 uM after 15 mins by Malachite green method. The method, boiled down:
(§3)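 S. aureus MurF, purified, assayed in 50 mM Hepes pH 8.0 with 20 mM MgCl2 and 0.005% Triton X-114, with D-Ala-D-Ala, UMtri-L-Lys and ATP. Compound was in DMSO (5% v/v final). After 15 min at 37 °C, Biomol reagent was added and A650 was read 5 min later. Duplicates were run. Residual activity was relative to 5% DMSO controls. IC50 was read as 50% residual activity across seven concentrations.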

Assay [5] relates to Streptococcus pneumoniae. The assay is described as follows: Antimicrobial activity against Streptococcus pneumoniae R6 by broth microdilution method. Type of assay: functional. An outline of the steps:
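MIC by CLSI broth microdilution in Mueller-Hinton broth supplemented with 5% (v/v) lysed horse blood.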

Assay [6] deals with Streptococcus pneumoniae. The assay is described as follows: Inhibition of Streptococcus pneumoniae MurF using D-Ala-D-Ala/UMtri-L-Lys as substrate assessed as residual activity at 100 uM after 15 mins by Malachite green method. An outline of the steps:
(§4)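 Purified S. pneumoniae MurF in 50 mM Hepes pH 8.0, 50 mM MgCl2, 0.005% Triton X-114, with D-Ala-D-Ala, UMtri-L-Lys and ATP. Compound was added in DMSO (5% v/v final). Reactions ran 15 min at 37 °C, were stopped with Biomol malachite green reagent, and A650 was measured after 5 min. Runs were in duplicate. Residual activity was versus DMSO controls. IC50 was from seven concentrations.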

For assay [7], the system named is Escherichia coli. The assay is described as follows: Antimicrobial activity against Escherichia coli 1411 by broth microdilution method. The format is functional, organism-based. The method, boiled down:
as §1

A short description of assay [8]: Inhibition of Escherichia coli MurF using D-Ala-D-Ala/UMtri-mDAP as substrate after 15 mins by Malachite green method. An outline of the steps:
as §2

The nature of assay [9]: Inhibition of Streptococcus pneumoniae MurF using D-Ala-D-Ala/UMtri-L-Lys as substrate after 15 mins by Malachite green method. The method, boiled down: as §4
Assay [10] is described as follows: Inhibition of Staphylococcus aureus MurF using D-Ala-D-Ala/UMtri-L-Lys as substrate after 15 mins by Malachite green method. The method, boiled down: as §3

As for `N#Cc1ccc(N2CCc3c(sc(NC(=O)c4cc(S(=O)(=O)N5CCOCC5)c(Cl)cc4Cl)c3C#N)C2)cc1`, the result in the assay on Escherichia coli [1], in the assay on Staphylococcus aureus [3] and with Escherichia coli [7] was inactive. For the same compound, the Activity in the assay with Escherichia coli [2] was determined as 95%; in the assay with Staphylococcus aureus [4], 85%; in the assay with Streptococcus pneumoniae [6] it was 63%. Besides, the MIC against Streptococcus pneumoniae [5] was more than 128 µg/mL.

As to `CC1CCN(S(=O)(=O)c2cc(C(=O)Nc3sc4c(c3C#N)CCCC4)c(Cl)cc2Cl)CC1`, the result with Escherichia coli [1], in the assay with Staphylococcus aureus [3] and in the assay on Escherichia coli [7] was inactive. Further, the Activity was 87% in the assay with Escherichia coli [2], 80% with Staphylococcus aureus [4] and 90% in the assay on Streptococcus pneumoniae [6].

Consider `N#Cc1c(NC(=O)c2cc(S(=O)(=O)N3CCOCC3)c(Cl)cc2Cl)sc2c1CCN(Cc1ccc3c(c1)OCO3)C2`, for which the outcome in the assay on Escherichia coli [1], in the assay with Staphylococcus aureus [3] and in the assay with Escherichia coli [7] was inactive. In the assay with Streptococcus pneumoniae [5], this compound displayed an MIC of more than 128 µg/mL. Further, the IC50 in assay [8] is 73 µM; in [9], 990 nM; in assay [10] it was 109 µM.

For `N#Cc1c(NC(=O)c2cc(S(=O)(=O)N3CCOCC3)c(Cl)cc2Cl)sc2c1CCN(Cc1ccc(O)c(C(=O)O)c1)C2`, the outcome in the assay with Escherichia coli [1], with Staphylococcus aureus [3] and with Escherichia coli [7] was inactive. In the assay with Streptococcus pneumoniae [5], the MIC is more than 128 µg/mL. In addition, the IC50 in assay [8] amounted to 106 µM; in assay [9], 1410 nM; in assay [10], 132 µM.

As to `COC(=O)c1ccc(CN2CCc3c(sc(NC(=O)c4cc(S(=O)(=O)N5CCOCC5)c(Cl)cc4Cl)c3C#N)C2)cc1`, the outcome in the assay on Escherichia coli [1], with Staphylococcus aureus [3] and in the assay with Escherichia coli [7] was inactive. This compound also gave an MIC against Streptococcus pneumoniae [5] of more than 128 µg/mL. In addition, the IC50 in assay [8] came to 59 µM; in assay [9], 720 nM; in assay [10] it was 88 µM.

For the compound `N#Cc1c(NC(=O)c2cc(S(=O)(=O)N3CCNC(=O)C3)c(Cl)cc2Cl)sc2c1CCCC2`, the outcome in the assay with Escherichia coli [1], in the assay on Staphylococcus aureus [3] and in the assay with Escherichia coli [7] was inactive. Also, the values for the Activity with Escherichia coli [2], with Staphylococcus aureus [4] and in the assay on Streptococcus pneumoniae [6] were 91%, 95% and 89%, respectively.

Take `COc1ccc(CN2CCc3c(sc(NC(=O)c4cc(S(=O)(=O)N5CCOCC5)c(Cl)cc4Cl)c3C#N)C2)cc1OC`: the outcome with Escherichia coli [1], in the assay with Staphylococcus aureus [3] and in the assay with Escherichia coli [7] was inactive. For the same compound, the MIC against Streptococcus pneumoniae [5] was more than 128 µg/mL. The IC50 in assay [8] came to 37 µM; in assay [9], 10400 nM; in [10] it was 66.5 µM.

Consider `CCOC(=O)c1ccc(N2CCc3c(sc(NC(=O)c4cc(S(=O)(=O)N5CCOCC5)c(Cl)cc4Cl)c3C#N)C2)cc1`, for which the outcome in the assay with Escherichia coli [1], in the assay on Staphylococcus aureus [3] and in the assay with Escherichia coli [7] was inactive. Moreover, the Activity with Escherichia coli [2] worked out at 98%; in the assay on Staphylococcus aureus [4], 79%; in the assay with Streptococcus pneumoniae [6], 80%. The compound also displayed an MIC with Streptococcus pneumoniae [5] of more than 128 µg/mL.

On to `N#Cc1c(NC(=O)c2cc(S(=O)(=O)N3CCOCC3)c(Cl)cc2Cl)sc2c1CCN(Cc1ccc(F)cc1)C2`, for which the result with Escherichia coli [1], with Staphylococcus aureus [3] and in the assay with Escherichia coli [7] was inactive. For the same compound, in the assay on Streptococcus pneumoniae [5], the MIC is more than 128 µg/mL. Besides, the values for the IC50 in [8], in assay [9] and in assay [10] were 100 µM, 980 nM and 79 µM, respectively.

Take `N#Cc1c(NC(=O)c2cc(S(=O)(=O)N3CCOCC3)c(Cl)cc2Cl)sc2c1CCN(Cc1ccc(C(=O)O)cc1)C2`: the result in the assay on Escherichia coli [1], in the assay with Staphylococcus aureus [3] and in the assay on Escherichia coli [7] was inactive. In the assay on Streptococcus pneumoniae [5], the MIC was more than 128 µg/mL. In addition, the IC50 in [8] turned out to be 118 µM; in assay [9] it was 860 nM; in [10] it was 110 µM.

For `N#Cc1c(NC(=O)c2cc(S(=O)(=O)N3CCSCC3)c(Cl)cc2Cl)sc2c1CCCC2`, the outcome with Escherichia coli [1], in the assay with Staphylococcus aureus [3] and with Escherichia coli [7] was inactive. Further, the Activity amounted to 91% in the assay with Escherichia coli [2], 95% in the assay on Staphylococcus aureus [4] and 42% with Streptococcus pneumoniae [6]. In the assay on Streptococcus pneumoniae [5], this compound had an MIC of more than 128 µg/mL.

`N#Cc1c(NC(=O)c2cc(S(=O)(=O)N3CCOCC3)c(Cl)cc2Cl)sc2c1CCN(Cc1ccc([N+](=O)[O-])cc1)C2`: the outcome with Escherichia coli [1], in the assay with Staphylococcus aureus [3] and in the assay with Escherichia coli [7] was inactive. For the same compound, in the assay on Streptococcus pneumoniae [5], inhibition of growth (MIC) required 128 µg/mL (≈ 201 µM). In addition, the IC50 in assay [8] is 101 µM; in assay [9] it was 1090 nM; in assay [10], 94 µM.

Consider `N#Cc1ccc(CN2CCc3c(sc(NC(=O)c4cc(S(=O)(=O)N5CCOCC5)c(Cl)cc4Cl)c3C#N)C2)cc1`, for which the outcome with Escherichia coli [1], in the assay with Staphylococcus aureus [3] and with Escherichia coli [7] was inactive. This compound also had an MIC with Streptococcus pneumoniae [5] of more than 128 µg/mL. Besides, the IC50 in assay [8] was 62 µM; in [9], 1360 nM; in assay [10] it was 80 µM.

As for `N#Cc1c(NC(=O)c2cc(S(=O)(=O)N3CCOCC3)c(Cl)cc2Cl)sc2c1CCN(Cc1cccc(C(=O)O)c1)C2`, the result with Escherichia coli [1], in the assay on Staphylococcus aureus [3] and with Escherichia coli [7] was inactive. In the assay on Streptococcus pneumoniae [5], this compound had an MIC of more than 128 µg/mL. Moreover, the IC50 in assay [8] came to 67 µM; in assay [9], 2550 nM; in assay [10] it was 118 µM.

As for `N#Cc1c(NC(=O)c2cc(S(=O)(=O)N3CCOCC3)c(Cl)cc2Cl)sc2c1CCN(Cc1ccc(-c3nnn[nH]3)cc1)C2`, the outcome in the assay with Escherichia coli [1], in the assay with Staphylococcus aureus [3] and in the assay with Escherichia coli [7] was inactive. In the assay on Streptococcus pneumoniae [5], this compound showed an MIC of more than 128 µg/mL. The IC50 turned out to be 55 µM in assay [8], 300 nM in [9] and 120 µM in [10].

As to `CCOC(=O)C1CCN(S(=O)(=O)c2cc(C(=O)Nc3sc4c(c3C#N)CCCC4)c(Cl)cc2Cl)CC1`, the outcome in the assay on Escherichia coli [1], with Staphylococcus aureus [3] and with Escherichia coli [7] was inactive. The Activity in the assay on Escherichia coli [2] amounted to 95%; with Staphylococcus aureus [4], 100%; in the assay with Streptococcus pneumoniae [6] it was 100%.

As for `N#Cc1cccc(CN2CCc3c(sc(NC(=O)c4cc(S(=O)(=O)N5CCOCC5)c(Cl)cc4Cl)c3C#N)C2)c1`, the outcome in the assay with Escherichia coli [1], with Staphylococcus aureus [3] and with Escherichia coli [7] was inactive. Also, the MIC against Streptococcus pneumoniae [5] is more than 128 µg/mL. Besides, the IC50 worked out at 99 µM in assay [8], 1170 nM in [9] and 90 µM in assay [10].

Take `COc1ccc(CN2CCc3c(sc(NC(=O)c4cc(S(=O)(=O)N5CCOCC5)c(Cl)cc4Cl)c3C#N)C2)cc1O`: the result in the assay with Escherichia coli [1], in the assay with Staphylococcus aureus [3] and with Escherichia coli [7] was inactive. The same compound showed an MIC with Streptococcus pneumoniae [5] of more than 128 µg/mL. Moreover, the values for the IC50 in [8], in [9] and in [10] were 77 µM, 600 nM and 115 µM, respectively.

Turning to `COc1cc(CN2CCc3c(sc(NC(=O)c4cc(S(=O)(=O)N5CCOCC5)c(Cl)cc4Cl)c3C#N)C2)cc(OC)c1O`, the result in the assay on Escherichia coli [1], in the assay on Staphylococcus aureus [3] and in the assay with Escherichia coli [7] was inactive. In addition, it took 16 µg/mL (≈ 24 µM) to inhibit growth against Streptococcus pneumoniae [5] (MIC). Further, the figures for the IC50 in assay [8], in assay [9] and in assay [10] were 78 µM, 48000 nM and 84 µM, respectively.

Regarding `CC(=O)Oc1ccc(CN2CCc3c(sc(NC(=O)c4cc(S(=O)(=O)N5CCOCC5)c(Cl)cc4Cl)c3C#N)C2)cc1OC(C)=O`, the outcome with Escherichia coli [1], with Staphylococcus aureus [3] and in the assay on Escherichia coli [7] was inactive. Also, the MIC in the assay on Streptococcus pneumoniae [5] was more than 128 µg/mL. The IC50 in assay [8] came to 88 µM; in [9] it was 3030 nM; in assay [10], 89 µM.

In the case of `COc1ccc(CN2CCc3c(sc(NC(=O)c4cc(S(=O)(=O)N5CCOCC5)c(Cl)cc4Cl)c3C#N)C2)cc1`, the outcome in the assay on Escherichia coli [1], in the assay on Staphylococcus aureus [3] and in the assay with Escherichia coli [7] was inactive. For the same compound, the MIC against Streptococcus pneumoniae [5] was more than 128 µg/mL. Further, the figures for the IC50 in [8], in assay [9] and in assay [10] were 82 µM, 600 nM and 95 µM, respectively.
